Only some compounds are listed: those with a hit (about 1.5% of all), similar ones and a draw of the others.
ABCB1 inh = blocks JC-1 efflux by human ABCB1 transporter. P08183. CCRF-Adr cells, flow cytometry. inhibition, % at 6.6 µM. 190,000 tested, 0.067% active. AID 1326; in the data active = inhibition above about 40%;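 also: 0% = vehicle and 100% = reference inhibitor; higher value means more JC-1 retained so stronger ABCB1 efflux block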
Target sequence (P08183 whole entry, looked up): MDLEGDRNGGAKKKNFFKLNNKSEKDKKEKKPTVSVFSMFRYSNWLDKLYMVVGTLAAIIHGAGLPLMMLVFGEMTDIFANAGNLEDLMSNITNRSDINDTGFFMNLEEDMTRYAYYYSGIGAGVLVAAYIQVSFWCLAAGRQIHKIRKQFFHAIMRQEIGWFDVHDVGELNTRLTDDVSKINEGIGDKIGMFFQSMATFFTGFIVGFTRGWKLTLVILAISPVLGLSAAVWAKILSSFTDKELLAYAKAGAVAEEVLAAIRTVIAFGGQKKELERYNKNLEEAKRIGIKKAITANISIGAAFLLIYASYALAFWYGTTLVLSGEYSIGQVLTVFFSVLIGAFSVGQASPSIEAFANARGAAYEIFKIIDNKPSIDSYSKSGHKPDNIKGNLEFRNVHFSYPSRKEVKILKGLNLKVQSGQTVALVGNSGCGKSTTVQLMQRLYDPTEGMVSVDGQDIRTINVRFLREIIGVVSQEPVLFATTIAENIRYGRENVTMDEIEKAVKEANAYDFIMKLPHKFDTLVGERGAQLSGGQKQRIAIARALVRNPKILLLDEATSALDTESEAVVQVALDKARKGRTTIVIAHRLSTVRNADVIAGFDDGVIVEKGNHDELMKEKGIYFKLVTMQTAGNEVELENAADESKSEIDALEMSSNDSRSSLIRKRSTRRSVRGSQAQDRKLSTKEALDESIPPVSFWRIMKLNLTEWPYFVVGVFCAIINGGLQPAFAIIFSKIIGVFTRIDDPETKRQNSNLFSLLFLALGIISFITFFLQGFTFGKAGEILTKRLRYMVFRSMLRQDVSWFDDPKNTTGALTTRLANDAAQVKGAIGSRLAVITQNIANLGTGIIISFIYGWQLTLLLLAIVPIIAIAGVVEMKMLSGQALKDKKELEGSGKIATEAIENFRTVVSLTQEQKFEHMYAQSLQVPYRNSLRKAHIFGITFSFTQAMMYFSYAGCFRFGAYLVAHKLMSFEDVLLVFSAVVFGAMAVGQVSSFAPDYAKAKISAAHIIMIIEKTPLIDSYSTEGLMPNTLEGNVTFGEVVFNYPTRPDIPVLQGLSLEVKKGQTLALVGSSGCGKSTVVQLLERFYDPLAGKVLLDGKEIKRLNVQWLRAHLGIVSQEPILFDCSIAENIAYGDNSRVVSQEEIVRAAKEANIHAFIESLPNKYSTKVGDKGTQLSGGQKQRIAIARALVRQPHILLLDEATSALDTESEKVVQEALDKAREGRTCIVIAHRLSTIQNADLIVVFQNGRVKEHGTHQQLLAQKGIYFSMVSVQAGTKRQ
RBBP9 inhibitor = inhibitors of human serine hydrolase RBBP9. recombinant RBBP9, FP-Rh probe fluorescence polarization. 220,000 tested, 0.2% active. O75884. inhibition, % at 7.94 µM;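 active = inhibition above the campaign mean of all tested compounds plus 3 SD, cut at about 14% in these data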;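 also: plate controls were DMSO wells with RBBP9 for no effect and wells lacking RBBP9 protein for full effect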
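system = RBBP9 protein | input = RBBP9 at 2.5 µM in dispensed solution, before mixing | measured by = fluorescence polarization (mP), excitation 525 nm, emission 598 nm | incubation = enzyme-compound preincubation 30 min, then probe labeling 45 min, 25 °C | buffer or medium = Tris-NaCl-Pluronic buffer, pH 8.0 | compound = single dose 7.94 µM | also added = FP-Rh probe, 375 nM dispensing solution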
EP2 antag = EP2 receptor (human) inhibition | P43116 | C6 glioma cells expressing human EP2, cAMP TR-FRET; cells stimulated with saturating PGE2 | inhibition, % at 25 µM | 260,000 tested, 0.52% active;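 active = percent inhibition above 40 after rounding to a whole number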;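 also: rat C6 glioma host cells with rolipram phosphodiesterase inhibitor present; the protocol text gives 20 µM as final concentration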
ABCG2 block = inhibitors of human ABCG2 transporter, ABCB1 counter-screen; IgMXP3 cells, JC-1 efflux, flow cytometry; inhibition, % at 6.6 µM; 190,000 tested, 0.1% active;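 active = inhibition above 80%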;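 also: 0% = DMSO and 100% = nicardipine control wells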
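System: two drug-resistant human cell lines, ABCG2 and ABCB1; controls: nicardipine high and DMSO low controls; times: 10 min exposure at 25 °C with rotation, no wash; detection: flow cytometry of retained JC-1 fluorescence; read-out basis: percent efflux inhibition, scaled nicardipine 100% to DMSO 0%; doses: one concentration, 6.6 µM final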
EP2 mod = EP2 receptor (human) modulation | P43116 | EP2-expressing cells, cAMP HTRF FRET, PGE2 co-stimulation | induction, % at 25 µM | 260,000 tested, 0.83% active | AID 940;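 active = compounds whose cAMP rise, as percent of the full-agonist control response, exceeds 60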;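 also: rat C6 glioma line stably carrying human EP2 under a CMV promoter; the protocol text gives 20 µM as final concentration; 100% = response of wells given 1 µM PGE2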
Starred values were filed as active, the others as inactive; x = not tested or not shown; ! = not active in a repeat.

SMILES	ABCB1 inh	RBBP9 inhibitor	EP2 antag	ABCG2 block	EP2 mod
CCOC(=O)c1cc(OC(=O)c2cccc([N+](=O)[O-])c2)n(-c2ccccc2)n1	0	-2	8	5	16
COc1ccc(CC[N@+]2(C)COc3cc4oc(=O)cc(C)c4cc3C2)cc1OC	x	x	51*	x	16
COCCc1ncc(CN(Cc2ccc(F)cc2)C2CC(C)(C)NC(C)(C)C2)cn1	x	x	3	x	-39
Cc1ccc2c(c1)C=CC(C)N2C(=O)c1ccccc1 (configuration not stated)	1	-8	6	7	64*
CN(C(=O)COc1ccccc1C(=O)NCCOc1ccccc1)c1ccccc1	2	-6	90*	13	-67
O=C(O)CCC(=O)N1CCN(c2nc(-c3ccccc3Cl)c3cc(Br)ccc3n2)CC1	1	4	18	2	33
CN1CCN(c2ccc(NC(=O)COc3ccccc3[N+](=O)[O-])cc2)CC1	2	-1	3	13	-27
CCCC(=O)Nc1ccc(NC(=O)CSc2nnc(-c3ccncc3)n2C)cc1	x	x	19	x	-15
CC(=O)OCCCNc1cc(Sc2nc3ccccc3s2)c2nonc2c1[N+](=O)[O-]	0	-1	41*	-1	-21
CN(C)S(=O)(=O)Oc1cccc(C(=O)Nc2ccc(Cl)c(Cl)c2)c1	1	-36	40*	1	-63
CCOC(=O)C1=C(C)N(C)C(=S)NC1c1cccc(Cl)c1Cl (configuration not stated)	1	-7	9	3	64*
Cc1cccc(Nc2nc(N)c([N+](=O)[O-])c(NCc3ccco3)n2)c1	0	-13	2	4	62*
C[N+](C)(C)CCN[N@+]1(C)CCCc2ccccc21	x	x	40*	x	19
Nc1ncnc2c1cnn2-c1ccccc1	0	-2	-4	15	x
CCC(=O)Nc1cccc(NC(=O)CSc2nc(C3CC3)nc3sc(C)c(C)c23)c1	x	x	7	x	-6
Cc1ccc2cc(CN(CCCO)C(=S)NCCCN(C)C)c(=O)[nH]c2c1	x	x	12	x	-9
Nc1ccccc1SCC(=O)N1c2ccccc2Sc2ccc(C(F)(F)F)cc21	x	x	5	x	88*
Cc1nn(CC(=O)N2CCN(c3ccccc3F)CC2)c(=O)c2cc3ccsc3n12	x	x	x	x	-39
Cc1nc(C)c(C(=O)N[C@@H](Cn2nnc3ccccc32)C(C)C)o1	x	x	7	x	-28
Cc1cc(C)c2[nH]c(=O)c(CN(Cc3ccco3)C(=S)Nc3ccc(F)cc3)cc2c1	x	x	18	x	1
CC(=O)O/N=C1\C(=O)N(Cc2ccc(C)cc2)c2ccccc21	1	-31	2	2	63*
COc1ccc2c(c1)c(/C=N/Nc1nc3ccccc3[nH]1)c(C)n2C	x	11	49*	x	-34
N=c1sc2ccccc2n1-c1ccccc1	1	0	5	8	61*
COC(=O)CNC(c1ccccc1)c1cc(Cl)ccc1NC(=O)c1cccc(Cl)c1 (configuration not stated)	3	-8	-2	1	63*
Cc1ccccc1-c1nc(P(=O)(c2ccccc2)c2ccccc2)c(N2CCOCC2)o1	x	-8	9	x	67*
SMILES	ABCB1 inh	RBBP9 inhibitor	EP2 antag	ABCG2 block	EP2 mod
COC(=O)C1=C(C)NC(=O)C1(NC(=O)c1ccncc1)C(F)(F)F (configuration not stated)	0	-1	8	-4	10
O=C(O)c1c(-c2c3ccc(=O)cc-3oc3cc(O)ccc23)cc2ccccc2c1-c1ccccc1	x	x	42*	x	36
CC(C)(C)NC(=O)CSc1nc(-c2ccc(F)cc2)nc2ccc(F)cc12	x	x	6	x	-2
CCOc1cc(OCC)cc(C(=O)Nc2ccc3oc(-c4ccncc4)nc3c2)c1	x	x	9	x	-2
COc1ccc(C[C@@H]2C(=O)N[C@H](C)C(=O)N(C)[C@@H]3Cc4ccc(cc4)Oc4cc(ccc4O)C[C@@H](C(=O)N[C@@H](C)C(=O)N[C@H](C)C(=O)N2C)N(C)C3=O)cc1	x	x	41*	x	26
Cc1ccc2c(c1)cc(C)c1nn(CC(=O)NCC3COc4ccccc4O3)c(=O)n12 (configuration not stated)	x	x	12	x	13
CCc1ccccc1NC(=O)CC1CS(=O)(=O)CC1CC(=O)Nc1ccccc1CC (configuration not stated)	0	-2	1	-2	17
O=S1(=O)OC(c2ccc(O)cc2)(c2ccc(O)cc2)c2ccccc21	x	x	96*	x	-32
COc1cc2[nH]c(=O)c(C(=O)NCc3ccccn3)c(O)c2cc1OC	x	x	6	x	-2
CC(/C=N/NC(=O)Cn1nnc(N)n1)=C\c1ccc(C(C)C)cc1	x	-7	2	x	89*
Cc1cc2cc(CN(Cc3ccccc3)Cc3nnnn3C3CCCC3)c(=O)[nH]c2cc1C	x	x	14	x	71*
CC1CCN(C(=O)c2ccc(NC(=O)C(=O)NC(C)C)cc2)CC1	x	x	7	x	-24
COc1ccc(-c2cc([C@H](O)[C@@H]3CCCCN3)c3ccccc3n2)cc1	x	x	50*	x	-23
O=C(CNS(=O)(=O)c1ccc2ccccc2c1)OCc1nnc(-c2ccccc2)o1	0	-3	41*	-1	-40
COc1cccc(Nc2ccccc2C(=O)O)c1	0	-6	4	1	2
O=C(Cc1ccc(F)cc1)N1CCC(Cn2nc(-c3cccs3)ccc2=O)CC1	x	x	x	x	-43
O=C(O)c1cc([N+](=O)[O-])ccc1C(=O)Nc1ccccc1	0	-1	4	0	61*
O=C(Nc1ccc(-c2noc(-c3cccs3)n2)cc1)c1cccnc1	-2	-4	69*	-4	-7
COc1ccc(N(Cc2cc3cc(C)ccc3[nH]c2=O)C(=O)c2cccnc2)cc1	x	x	4	x	-16
CCn1c(COc2cccc(C)c2)nnc1SCC(=O)Nc1sc2c(c1C#N)CCCC2	x	x	3	x	-43
CCOCc1nnc(NC(=O)C(C)(C)C)s1	x	x	9	x	-8
CC1Cc2ccccc2N1C(=O)c1cc2nc(-c3ccco3)cc(C(F)(F)F)n2n1 (configuration not stated)	x	x	9	x	72*
COc1ccccc1N(C(=O)c1cncc(Br)c1)c1nc(-c2ccc(C)cc2)cs1	0	0	6	-2	64*
CCCCCCCc1nc2c(=O)n(C)c3ccccc3c2o1	1	-2	7	35	70*
Cc1ccc(OCCCN2C(=O)C(=O)c3cccc(C)c32)cc1	0	1	24	3	63*
CCOCC(=O)Nc1nc2c(s1)C(=O)CC(C)(C)C2	1	1	10	6	12
CC1=NN(C(C#N)c2ccccc2)C(C)(C)C1 (configuration not stated)	0	-8	9	0	-14
CS(=O)(=O)c1cnc2ncnn2c1C1CCN(C(=O)CCc2ccccc2)CC1	x	x	x	x	-8
NC(N)=N[C@@H]1C(O)[C@H](N=C(N)N)[C@@H](O)C(O)[C@H]1O (some centres not stated)	x	x	51*	x	1

Source: PubChem
